# Assay results from different studies.
# Target: Myotonin-protein kinase (DMPK, Homo sapiens, UniProt Q09013)
# Residues used in one study (Q09013 1-629): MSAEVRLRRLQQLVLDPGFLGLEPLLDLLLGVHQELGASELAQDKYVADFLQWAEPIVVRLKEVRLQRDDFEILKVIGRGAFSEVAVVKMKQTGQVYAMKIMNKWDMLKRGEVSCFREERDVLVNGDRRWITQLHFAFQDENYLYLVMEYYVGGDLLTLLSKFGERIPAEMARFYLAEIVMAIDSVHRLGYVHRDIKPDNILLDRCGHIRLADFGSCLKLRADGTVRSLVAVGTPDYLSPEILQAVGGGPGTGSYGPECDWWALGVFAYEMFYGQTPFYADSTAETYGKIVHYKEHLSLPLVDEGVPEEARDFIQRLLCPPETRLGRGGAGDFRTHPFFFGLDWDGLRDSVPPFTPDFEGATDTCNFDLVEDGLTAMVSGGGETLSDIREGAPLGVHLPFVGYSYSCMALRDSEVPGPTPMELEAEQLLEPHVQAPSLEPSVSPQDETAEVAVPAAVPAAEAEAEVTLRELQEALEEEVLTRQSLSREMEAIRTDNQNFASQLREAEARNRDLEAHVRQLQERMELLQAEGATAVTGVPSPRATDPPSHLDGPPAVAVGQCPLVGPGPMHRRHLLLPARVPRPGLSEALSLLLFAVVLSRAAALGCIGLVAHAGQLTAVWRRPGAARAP
Structure (SMILES),observed,mode,technique,concentration,quantity,result
CC(C)(C)c1nc(-c2cccc(NS(=O)(=O)c3c(F)cccc3F)c2F)c(-c2ccnc(N)n2)s1,enzyme activity,inhibitor,radiometric,1 µM,remaining activity,103%
CCN(CC)c1ccc(C2=NNC(=O)CC2C)cc1[N+](=O)[O-] (stereo not shown),enzyme activity,inhibitor,,10 µM,remaining activity,91%
Cc1cnc(NC2CCOCC2)nc1-n1cnc(C(=O)NC(CN)c2cc(F)cc(Cl)c2)c1 (stereo not shown),enzyme activity,inhibitor,radiometric,1 µM,remaining activity,95%
COc1cc2c(Nc3ccc(Br)cc3F)ncnc2cc1OCC1CCN(C)CC1,cell-free assay,,,0.5 µM,remaining signal,94.6%
Cn1c2c(c3ccc(Cl)c(Cl)c31)C(C#N)C1(CCOCC1)NC2=O (stereo not shown),thermal stability,,DSF,10 µM,ΔTm,0 °C
CS(=O)(=O)NCC[C@H](NC(=O)c1cncc2c1cnn2-c1ccc(F)cc1)c1ccnc(S(C)(=O)=O)c1,cell-free assay,,competition with immobilised ligand,1 µM,remaining binding,100%
O=C1NC(=O)c2cc(Nc3ccc(F)cc3)c(Nc3ccc(F)cc3)cc21,cell-free assay,,,0.5 µM,remaining signal,108%
CCC1(CC)NC(=O)c2c(c3ccc(Cl)c(Cl)c3n2C)C1C#N (stereo not shown),thermal stability,,DSF,10 µM,ΔTm,0.2 °C
Cc1ccc(NC(=O)c2ccc(C)c(C(F)(F)F)c2)cc1C#Cc1nn(C2CCC(O)CC2)c2ncnc(N)c12 (stereo not shown),cell-free assay,,,10 µM,remaining signal,91%
O=C(Nc1cnn(-c2csc(C(=O)NC3COC3)c2)c1)Nc1ccccc1Cl,enzyme activity,inhibitor,,5 µM,remaining activity,102%
O=C(NCc1ncc(C(F)(F)F)cc1Cl)c1ccc2c(c1)C1(CCS(=O)(=O)CC1)[C@@H](C1CC1)N2S(=O)(=O)c1ccc(F)cc1,cell-free assay,,competition with immobilised ligand,1 µM,remaining binding,86%
Cn1c2c(c3ccc(Cl)c(Cl)c31)C(C#N)C1(CCNCC1)NC2=O (racemic),thermal stability,,DSF,10 µM,ΔTm,-0.3 °C
CC(C)CC(=O)N1CCc2nc(-c3ccc(Br)cc3)nc(N(C)Cc3ccccc3)c2C1,cell-free assay,,competition with immobilised ligand,0.1 µM,remaining binding,87%
CCCS(=O)(=O)Nc1ccc(F)c(C(=O)c2c[nH]c3ncc(-c4ccc(Cl)cc4)cc23)c1F,enzyme activity,inhibitor,,1 µM,inhibition,< 10%
Cc1sc(C(=O)NC2COC2)cc1-n1cc(NC(=O)Nc2c(F)cccc2Cl)cn1,enzyme activity,inhibitor,,10 µM,remaining activity,95.2%
Cc1cc(NC(=O)c2cccc3cc(-c4cccc5[nH]nc(N)c45)ccc23)ccc1F,enzyme activity,inhibitor,,0.1 µM,activity vs control,99%
Cn1c2c(c3ccc(Cl)c(Cl)c31)C(C#N)C1(CCN(C(=O)OC(C)(C)C)CC1)NC2=O (racemic),thermal stability,,DSF,10 µM,ΔTm,-0.5 °C
CCN(CC)CCNC(=O)c1c(C)[nH]c(/C=C2\C(=O)Nc3ccc(F)cc32)c1C,enzyme activity,inhibitor,,0.3 µM,inhibition,-8%
COc1ccc2cc(OCC3(C(=O)O)CN(C(=O)c4ccc(F)cc4)C3)ccc2c1,cell-free assay,,competition with immobilised ligand,1 µM,remaining binding,76%
COc1cc(Cl)c(C(=O)N[C@@H](CN[C@H]2CC[C@@H](N)CC2)Cc2ccc(C#N)cc2)cc1-c1ccc(CN[C@H](C)c2ccc(C)cc2)o1,enzyme activity,inhibitor,,1 µM,remaining activity,100%
O=C(O)c1cc(-c2ccc(C3CCNCC3)cc2)c2ccc(-c3ccc(C(F)(F)F)cc3)cc2c1,cell-free assay,,competition with immobilised ligand,1 µM,remaining binding,100%
Cc1ccc(Nc2nccc(N(C)c3ccc4c(C)n(C)nc4c3)n2)cc1S(N)(=O)=O,enzyme activity,inhibitor,,10 µM,inhibition,-12%
CO[C@H]1CC[C@H](CNc2ccc(S(=O)(=O)NC(=O)c3ccc(N4CCN(CC5=C(c6ccc(Cl)cc6)CC(C)(C)CC5)CC4)cc3Oc3cnc4[nH]ccc4c3)cc2[N+](=O)[O-])CC1,cell-free assay,,competition with immobilised ligand,1 µM,remaining binding,91%
CNC(=O)c1cc(Oc2ccc(NC(=O)Nc3ccc(Cl)c(C(F)(F)F)c3)cc2)ccn1,enzyme activity,inhibitor,,0.3 µM,inhibition,-9%
Cn1c2c(Cl)c(Cl)ccc2c2cc[nH]c(=O)c21,thermal stability,,DSF,10 µM,ΔTm,0 °C
O=C(O)[C@H]1[C@H](Cn2nnc3ccccc3c2=O)CC[C@@H]1C(=O)c1ccc(OCCC2CCOCC2)cc1,cell-free assay,,competition with immobilised ligand,1 µM,remaining binding,83%
Cn1c2c(Cl)c(Cl)ccc2c2cc(N)[nH]c(=O)c21,thermal stability,,DSF,10 µM,ΔTm,0.1 °C
Cc1nc(C2CCN(C(=O)c3ccc(OC(F)(F)F)cc3N)CC2)c2ncc(N3CCN(C)CC3)cc2n1,cell-free assay,,competition with immobilised ligand,1 µM,remaining binding,100%
